Screens: PubChem, The Scripps Research Institute Molecular Screening Center
CHRM5 PAM: positive allosteric modulators of human muscarinic M5 receptor. P08912. CHO-K1 hM5, Fluo-8 calcium, ACh EC20 PAM; 0% = ACh EC20, 100% = ACh EC100. activation, % at 3 µM. 0.3% of 360,000 active;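 active = activation above the run cutoff, the mean activation of all test compounds plus 3 SD, cut at about 18% in these data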
Target sequence (P08912 whole entry, looked up): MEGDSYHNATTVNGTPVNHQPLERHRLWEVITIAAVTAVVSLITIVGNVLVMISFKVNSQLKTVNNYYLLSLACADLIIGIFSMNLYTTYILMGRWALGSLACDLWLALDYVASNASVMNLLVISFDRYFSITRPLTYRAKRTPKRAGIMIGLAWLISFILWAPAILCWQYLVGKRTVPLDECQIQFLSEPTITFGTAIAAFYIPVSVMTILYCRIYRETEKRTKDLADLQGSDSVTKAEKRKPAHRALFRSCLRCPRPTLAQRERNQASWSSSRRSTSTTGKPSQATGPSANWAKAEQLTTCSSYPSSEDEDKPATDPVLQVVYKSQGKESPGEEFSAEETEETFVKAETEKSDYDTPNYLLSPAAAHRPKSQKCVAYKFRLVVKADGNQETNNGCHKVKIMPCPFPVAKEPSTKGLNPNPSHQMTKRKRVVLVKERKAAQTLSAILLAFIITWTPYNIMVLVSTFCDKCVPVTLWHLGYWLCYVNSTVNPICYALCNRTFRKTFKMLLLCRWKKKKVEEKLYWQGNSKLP
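Probe or stimulus: acetylcholine, EC20 level; Assay system: human M5 receptor in CHO-K1 cells; Schedule: compound preincubation 140 s before EC20 acetylcholine addition; Technique: intracellular calcium via Fluo-8 fluorescence; Dosing: single-point, 3 µM nominal; Read-out basis: percent activation from peak-over-basal fluorescence ratio, scaled EC20-to-EC100 acetylcholine; Repeats: one well per compound, no replicates.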
M4 antag: antagonists of human muscarinic M4 receptor (CHRM4). P08173. CHO-hM4 cells, ACh EC80, Fluo-8 calcium fluorescence. inhibition, % at 3 µM. 0.73% of 360,000 active;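 active = inhibition above its plate's cutoff, the mean inhibition of sample wells plus 3 SD, cut at about 27% in these data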;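 note: 0% = acetylcholine EC80 with DMSO and 100% = DMSO without agonist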
M4 PAM: positive allosteric modulators of human muscarinic M4 receptor; P08173; CHO-K1 hM4/Gqi5, Fluo-8 calcium fluorescence, ACh EC20; 0% = ACh EC20, 100% = maximal ACh; activation, % at 3 µM; 0.4% of 360,000 active; AID 624126;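 active = activation above its plate's cutoff, the mean activation of sample wells plus 3 SD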
CHRM5 antagonist: blocks acetylcholine activation of human M5 receptor; P08912; CHO-hM5 cells, Fluo-8 calcium fluorescence, ACh EC80; inhibition, % at 3 µM; 0.59% of 360,000 active; AID 624040;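 active = inhibition above a per-plate cutoff, the mean of that plate's test compounds plus 3 SD, cut at about 27% in these data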;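 note: 0% = acetylcholine EC80 with DMSO and 100% = DMSO without agonist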
CHRM5 agonist: agonists of human muscarinic M5 receptor (CHRM5); activation, % at 3 µM; 0.19% of 360,000 active; P08912; CHO-K1 hM5 cells, Fluo-8 calcium fluorescence; 0% DMSO wells, 100% maximal acetylcholine response; AID 624037;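 active = activation above the run's mean over test compounds plus 3 SD, cut at about 23% in these data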;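 note: signal is peak over basal fluorescence ratio across the kinetic read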
CHRM4 agonist: agonists of human muscarinic M4 receptor (CHRM4). CHO-K1 hM4/Gqi5, Fluo-8 calcium fluorescence; vehicle 0%, full acetylcholine response 100%. activation, % at 3 µM. 0.14% of 360,000 active. AID 624127;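 active = activation above the run mean over all test wells plus 3 SD, cut at about 32% in these data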;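 note: peak over basal fluorescence ratio per well then scaled between controls; 0% = DMSO wells and 100% = acetylcholine at EC100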
Active calls of the source: *. An excerpt weighted towards active compounds, which were near 1.8% of everything screened.

SMILES | CHRM5 PAM | M4 antag | M4 PAM | CHRM5 antagonist | CHRM5 agonist | CHRM4 agonist
Cc1ccccc1Cc1c(C)nc2nc(SCC(=O)NCCCN3CCCCC3)nn2c1C | -4 | 15 | -21 | -1 | -8 | 2
COc1cc2sc(-c3ccccc3OC)c(-c3ccc(OCCN4CCCCC4)cc3)c2cc1OC | -8 | 25 | -1 | 14 | 2 | 12
Cc1ccc(SCC(=O)Nc2ccc(S(=O)(=O)Nc3ncccn3)cc2)cc1 | -3 | 5 | -3 | 13 | -6 | 1
COC(=O)Cc1ccc(OC2(C)CCN(Cc3ccccc3)C2)cc1 (configuration not stated) | -10 | 63* | -13 | 12 | -3 | 0
COc1ccc(NC(=O)CSc2ncnc3c2cnn3Cc2ccccc2)cc1 | 1 | 9 | -5 | -8 | 1 | 1
Cc1nc2c(o1)CCc1ccccc1C2N1CCN(C)CC1 (configuration not stated) | -43 | 98* | -9 | 98* | -10 | 1
Cc1cc(C(=O)N2CCN(c3ccc([N+](=O)[O-])cc3)CC2)co1 | -7 | 33* | 41* | 1 | 2 | 17
Cc1nc2ccccc2cc1OCc1ccccc1 | -14 | 6 | -10 | 24 | 2 | 6
CC1(C(=O)NCc2ccccc2)CN(S(C)(=O)=O)CC(=O)N1Cc1cccs1 (configuration not stated) | 13 | -9 | 20 | -12 | 6 | 4
Cn1c(SCC(=O)Nc2ccc3c(c2)CCC3)nnc1C1CC1 | -6 | -20 | 3 | -2 | -3 | 3
CC(C)(C)OC(=O)N1C(=O)[C@](OC(=O)c2ccccc2)(c2ccc(F)cc2)c2ccccc21 | -10 | -6 | -4 | -2 | -6 | -3
CCN(CC)c1ccc2c(-c3ccc(S(=O)(=O)O)cc3S(=O)(=O)[O-])c3ccc(=[N+](CC)CC)cc-3oc2c1 | -8 | 17 | -17 | 8 | 23 | 78*
COc1ccc(/C=C2\SC(=S)N(CCCC(=O)N3CCN(C)CC3)C2=O)cc1 | 33* | -9 | -3 | 11 | 6 | 10
Fc1ccc(-n2c(CN3CCCCC3)n[nH]c2=S)cc1 | 21* | -5 | 10 | 1 | 2 | 1
CCS(=O)(=O)N1CCN(C(=O)c2ccco2)CC1 | 1 | -1 | 3 | -4 | 2 | 2
Cc1cccc(-n2c(O)cnc2Nc2nc(C)cc(C)n2)c1 | -12 | 5 | -8 | 27* | 0 | 17
OCCN1CCN(c2ncnc3c2ncn3[C@H]2CN(Cc3cccc(C(F)(F)F)c3)C[C@@H](CO)O2)CC1 | 0 | -8 | 0 | 3 | 0 | 1
CCOC(=O)C1(CCCc2ccccc2)CCN(C2CCSCC2)CC1 | -21 | 8 | -20 | 30* | -11 | 3
Cc1nn(-c2ccccc2)c(Cl)c1CN(C(=O)CCl)c1ccc(Cl)cc1 | -17 | 42* | -33 | 24 | -6 | -2
CC1CCCC(NC(=O)COC(=O)c2ccc(Br)o2)C1C (configuration not stated) | 4 | -3 | 22* | 15 | -1 | 2
Nc1nc2ccccc2n1S(=O)(=O)c1ccccc1 | -18 | 5 | -11 | 9 | -3 | 1
OC1C2COC(O2)C2OC(c3ccccc3)OC12 (configuration not stated) | -3 | -7 | 8 | -2 | 2 | 1
Cc1cccc(C)c1-n1nnnc1C1(C)CCC(=O)N1CC(F)(F)F (configuration not stated) | -3 | -8 | 4 | -11 | 4 | 1
O=C1NC[C@@H](CCCCN2C[C@H](Cc3ccc(O)cc3)N(CC3CCCCC3)C(=O)C2=O)N(CCC2CCCCC2)C1=O | -6 | -5 | 8 | 3 | 37* | 71*
CC(=O)c1ccc(N2CCN(C(=O)C3(S(=O)(=O)c4ccc(Cl)cc4)CC3)CC2)cc1 | -7 | 0 | -5 | -4 | 3 | 7
SMILES | CHRM5 PAM | M4 antag | M4 PAM | CHRM5 antagonist | CHRM5 agonist | CHRM4 agonist
O=C(C1CCC(C(=O)N2CCc3ccccc32)CC1)N1CCc2ccccc21 (configuration not stated) | -1 | -3 | -2 | -1 | -4 | 0
CCN1/C(=C/c2ccc3ccccc3[n+]2CC)C=Cc2ccccc21 | -13 | 45* | -12 | 29* | 0 | 7
COc1cc(C(=O)NCC(c2ccco2)N2CCCC2)ccc1OCc1ccc(Cl)cc1Cl (configuration not stated) | -43 | 52* | -17 | -11 | -11 | 5
CC(=O)N1CCN(C(C(=O)Nc2c(C)cccc2C)c2cccc(F)c2)CC1 (configuration not stated) | 4 | -10 | 21 | 4 | 2 | 3
Cc1ccc(-n2nnnc2CNC(=O)c2ccc3c(c2)OCO3)cc1C | -9 | 63* | -14 | 12 | -10 | 1
Cc1nc(S(=O)(=O)N2CCN(C3c4ccccc4-c4ccccc43)CC2)cn1C | 4 | -12 | -4 | -11 | -6 | 6
O=[N+]([O-])c1ccc(-n2nncc2-c2ccccc2)cc1 | 19* | -8 | -10 | -9 | -18 | 0
COCCCN1C(=O)C(CC(=O)NC(c2ccccc2)c2ccccc2)CC(C(=O)N2CCOCC2)=C1C (configuration not stated) | 0 | -12 | 5 | 6 | 2 | 1
CC(C)S(=O)(=O)N1CCCC(c2cc(C(=O)Nc3ccc(F)c(Cl)c3)no2)C1 (configuration not stated) | -8 | -20 | -8 | 6 | 8 | 16
CCN(C(=O)c1ccc(=O)[nH]c1)c1c(N)n(Cc2ccccc2)c(=O)[nH]c1=O | 0 | 5 | 22* | 15 | 0 | 1
O=C(c1ccc(Cl)s1)N1CCN(C23CC4CC(CC(C4)C2)C3)CC1 | 3 | 5 | -12 | -23 | -9 | 0
CCCC(=O)NC1=C(Cl)C(=O)c2ccccc2C1=O | 1 | 61* | -8 | 32* | 20 | 12
CN1CCC=C(C(=O)N2c3ccccc3Sc3ccc(Cl)cc32)C1 | -32 | 86* | -59 | 99* | -22 | 2
O=C(CCN1C(=O)NC2(CCCC2)C1=O)Nc1ccc(-c2nc3ccccc3s2)cc1 | -41 | 27* | -13 | 26 | 3 | 28
